Assay type in all cases: functional
Assay [1] deals with Rattus norvegicus. Briefly: Inhibition of carrageenan-induced rat's paw edema (CPE) after peroral administration of 100 mg/kg dose. Conditions: route oral. In a few lines: (§1)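 Male Wistar rats (about 150 g) were dosed orally with compound suspended in 5% arabic gum, 1 h before a subplantar hind-paw injection of 0.1 mL saline. The irritant was 1% zymosan for 33 or 1% λ-carrageenin for 34. Paw volume was measured by plethysmograph before dosing and at 4 h (zymosan) or 3 h (carrageenin). Swelling is relative to initial volume, as mean ± SEM. % inhibition is versus the control group's mean swelling.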
For orientation: Carrageenan injected into the paw causes an acute inflammation.

Assay [2] has as its system Rattus norvegicus. Briefly: Antiinflammatory activity on Carrageenan rat's paw edema(CPE) after peroral administration of 100 mg/kg dose with control swelling of 68.1%. Conditions: route oral.
For assay [3], the system named is Rattus norvegicus. Kind of assay: Inhibition of Zymosan-induced rat's paw edema(ZPE) after peroral administration of 100 mg/kg dose. The note with it: route oral. The method in brief:
as §1

The test system of assay [4] is Rattus norvegicus. Kind of assay: Antiinflammatory activity on Zymosan-induced rat's paw edema(ZPE) after peroral administration of 100 mg/kg dose with control swelling of 62.8%. The note with it: route oral. The method in brief: (§2)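 Male Wistar rats weighing about 150 g were dosed orally with compound suspended in 5% arabic gum. 1 h later, 1% zymosan in 0.1 mL saline was injected subplantarly into the hind paw. Paw volume was measured by plethysmograph before dosing and 4 h after zymosan, with edema as the volume difference. Inhibition % was derived from mean swelling versus the control group.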

Assay [5] has as its system Rattus norvegicus. Briefly: Compound was tested for the inhibition of rat reversed passive Arthus pleurisy after peroral administration of 100 mg/kg dose at 0.63 mL of exudate volume with 0.84 mL of control (injected intrapleurally). The note with it: route oral. In a few lines: (§3)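 Male Wistar rats (about 250 g) were given compound orally before the antiserum. Under ether anesthesia, 0.2 mL rabbit anti-egg albumin antiserum was injected intrapleurally. After 30 min, egg albumin (15 mg/100 g body weight in 0.1 mL saline) was given iv. Rats were killed 4.5 h later and the thoracic cavity was rinsed with 5 mL saline. Exudate volume and infiltrated cell number were measured, with inhibition % versus controls as mean ± SEM.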

Assay [6] deals with Rattus norvegicus. Kind of assay: Compound was tested for the inhibition of rat reversed passive Arthus pleurisy after peroral administration of 100 mg/kg dose at 4.63*10e6 no of cells with 5.72*10e6 cells of control. Conditions: route oral. The method in brief:
(§4)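 Male Wistar rats (about 250 g) under ether received 0.2 mL rabbit anti-egg-albumin antiserum intrapleurally. Thirty min later they got 15 mg EA/100 g body weight in 0.1 mL saline iv. Compounds were given orally beforehand. Rats were killed 4.5 h after induction and the thoracic cavity rinsed with 5 mL saline. Exudate volume and infiltrated cell count were read as mean ± SE. % inhibition is versus control.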

Assay [7] concerns Rattus norvegicus. Briefly: Antiinflammatory activity on Zymosan-induced rat's paw edema(ZPE) after peroral administration of 100 mg/kg dose with control swelling of 72.9%. The note with it: route oral. The method in brief:
as §2

For assay [8], the system named is Rattus norvegicus. Kind of assay: Antiinflammatory activity on Carrageenan rat's paw edema(CPE) after peroral administration of 100 mg/kg dose with control swelling of 73.7%. Conditions: route oral.
The test system of assay [9] is Rattus norvegicus. Kind of assay: Compound was tested for the inhibition of rat reversed passive Arthus pleurisy after peroral administration of 10 mg/kg dose at 0.53+/-0.05 mL of exudate volume (injected intrapleurally). Conditions: route oral. The method in brief: as §3
Assay [10] deals with Rattus norvegicus. Kind of assay: Compound was tested for the inhibition of arachidonic acid-induced rat's paw edema(APE) after peroral administration of 30 mg/kg dose with control swelling of 51.6%. Conditions: route oral.
In assay [11] the test system is Rattus norvegicus. Briefly: Antiinflammatory activity on Zymosan-induced rat's paw edema(ZPE) after peroral administration of 3 mg/kg dose with control swelling of 68.1%. Conditions: route oral. The method in brief:
as §2

For assay [12], the system named is Rattus norvegicus. Kind of assay: Compound was tested for the inhibition of rat reversed passive Arthus pleurisy after peroral administration of 25 mg/kg dose at 0.4+/-0.07 mL of exudate volume (injected intrapleurally). The note with it: route oral. The method in brief: as §4
Assay [13] relates to Rattus norvegicus. Briefly: Compound was tested for the inhibition of arachidonic acid-induced rat's paw edema(APE) after peroral administration of 10 mg/kg dose with control swelling of 51.6%. The note with it: route oral. In a few lines: (§5)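 Test: arachidonic acid paw edema in male Wistar rats of about 150 g. Oral dosing in 5% arabic gum came 1 h before subplantar injection of 1% arachidonic acid sodium salt in 0.1 mL saline into the hind paw. Plethysmograph paw volume was read before dosing and 1 h post-irritant, and edema = volume difference. % inhibition was taken from mean swelling against controls.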

Assay [14] concerns Rattus norvegicus. Briefly: Compound was tested for the inhibition of arachidonic acid-induced rat's paw edema(APE) after peroral administration of 10 mg/kg dose. Conditions: route oral. In a few lines: as §5
The test system of assay [15] is Rattus norvegicus. Kind of assay: Compound was tested for the inhibition of arachidonic acid-induced rat's paw edema(APE) after peroral administration of 3 mg/kg dose with control swelling of 51.6%. Conditions: route oral. The method in brief:
as §5

The subject of assay [16] is Rattus norvegicus. Briefly: Compound was tested for the inhibition of rat reversed passive Arthus pleurisy after peroral administration of 100 mg/kg dose at 0.08+/-0.01 mL of exudate volume (injected intrapleurally). The note with it: route oral. The method in brief:
as §3

The test system of assay [17] is Rattus norvegicus. Briefly: Antiinflammatory activity on Carrageenan rat's paw edema(CPE) after peroral administration of 30 mg/kg dose with control swelling of 75.8%. The note with it: route oral.
Assay [18] concerns Rattus norvegicus. Briefly: Antiinflammatory activity on Carrageenan rat's paw edema(CPE) after peroral administration of 3 mg/kg dose with control swelling of 75.8%. The note with it: route oral.
Assay [19] has as its system Rattus norvegicus. Briefly: Compound was tested for the inhibition of rat reversed passive Arthus pleurisy after peroral administration of 100 mg/kg dose at 0.08 mL of exudate volume with 0.86 mL of control (injected intrapleurally). Conditions: route oral. The method in brief: as §3
Assay [20] deals with Rattus norvegicus. Briefly: Antiinflammatory activity on Carrageenan rat's paw edema(CPE) after peroral administration of 100 mg/kg dose with control swelling of 64.2%. The note with it: route oral.
Assay [21] relates to Rattus norvegicus. Briefly: Compound was tested for the inhibition of Zymosan-induced rat's paw edema(ZPE) after peroral administration of 30 mg/kg dose. Conditions: route oral. In a few lines:
as §2

Assay [22] relates to Rattus norvegicus. Briefly: Compound was tested for the inhibition of Carrageenan rat's paw edema(CPE) after peroral administration of 3 mg/kg dose. The note with it: route oral.
Assay [23] concerns Rattus norvegicus. Kind of assay: Antiinflammatory activity on Zymosan-induced rat's paw edema(ZPE) after peroral administration of 100 mg/kg dose with control swelling of 71.7%. Conditions: route oral. The method in brief: as §2
Assay [24] concerns Rattus norvegicus. Kind of assay: Compound was tested for the inhibition of rat reversed passive Arthus pleurisy after peroral administration of 5 mg/kg dose at 2.79 +/- 0.19*10e6 no of cells. The note with it: route oral. The method in brief: as §4
The test system of assay [25] is Rattus norvegicus. Kind of assay: Compound was tested for the inhibition of rat reversed passive Arthus pleurisy after peroral administration of 25 mg/kg dose at 4.74+/-0.24*10e6 no of cells. Conditions: route oral. In a few lines: as §4
The subject of assay [26] is Rattus norvegicus. Briefly: Antiinflammatory activity on Zymosan-induced rat's paw edema(ZPE) after peroral administration of 30 mg/kg dose with control swelling of 68.1%. The note with it: route oral. In a few lines:
as §2

For assay [27], the system named is Rattus norvegicus. Kind of assay: Compound was tested for the inhibition of rat reversed passive Arthus pleurisy after peroral administration of 10 mg/kg dose at 4.6+/-0.25*10e6 no of cells. Conditions: route oral. The method in brief:
as §3

The subject of assay [28] is Rattus norvegicus. Kind of assay: Compound was tested for the inhibition of arachidonic acid-induced rat's paw edema(APE) after peroral administration of 3 mg/kg dose. The note with it: route oral. The method in brief:
as §5

Assay [29] concerns Rattus norvegicus. Briefly: Compound was tested for the inhibition of Zymosan-induced rat's paw edema(ZPE) after peroral administration of 3 mg/kg dose. Conditions: route oral. In a few lines: as §2
For assay [30], the system named is Rattus norvegicus. Kind of assay: Compound was tested for the inhibition of arachidonic acid-induced rat's paw edema(APE) after peroral administration of 30 mg/kg dose. Conditions: route oral. In a few lines: as §5
Assay [31] deals with Rattus norvegicus. Kind of assay: Antiinflammatory activity on Carrageenan rat's paw edema(CPE) after peroral administration of 10 mg/kg dose with control swelling of 75.8%. Conditions: route oral.
In assay [32] the test system is Rattus norvegicus. Briefly: Compound was tested for the inhibition of rat reversed passive Arthus pleurisy after peroral administration of 5 mg/kg dose at 0.73+/-0.03 mL of exudate volume (injected intrapleurally). Conditions: route oral. In a few lines:
as §4

The test system of assay [33] is Rattus norvegicus. Kind of assay: Compound was tested for the inhibition of rat reversed passive Arthus pleurisy after peroral administration of 100 mg/kg dose at 2.13*10e6 no of cells with 3.86*10e6 cells of control. Conditions: route oral. In a few lines:
as §3

Assay [34] has as its system Rattus norvegicus. Kind of assay: Compound was tested for the inhibition of Zymosan-induced rat's paw edema(ZPE) after peroral administration of 10 mg/kg dose. Conditions: po. The method in brief: as §2
In assay [35] the test system is Rattus norvegicus. Kind of assay: Antiinflammatory activity on Zymosan-induced rat's paw edema(ZPE) after peroral administration of 10 mg/kg dose with control swelling of 68.1%. The note with it: route oral. The method in brief: as §2
Assay [36] has as its system Rattus norvegicus. Briefly: Compound was tested for the inhibition of rat reversed passive Arthus pleurisy after peroral administration of 100 mg/kg dose at 2.13+/-0.24*10e6 no of cells. Conditions: route oral. In a few lines: as §3
Assay [37] concerns Rattus norvegicus. Briefly: Compound was tested for the inhibition of rat reversed passive Arthus pleurisy after peroral administration of 100 mg/kg dose at 0.33 mL of exudate volume with 0.46 mL of control (injected intrapleurally). The note with it: route oral. The method in brief:
as §3

Assay [38] concerns Rattus norvegicus. Kind of assay: Antiinflammatory activity on Zymosan-induced rat's paw edema(ZPE) after peroral administration of 100 mg/kg dose with control swelling of 52.2%. Conditions: route oral. The method in brief: as §2
The subject of assay [39] is Rattus norvegicus. Kind of assay: Compound was tested for the inhibition of rat reversed passive Arthus pleurisy after peroral administration of 100 mg/kg dose at 1.69*10e6 no of cells with 2.17*10e6 cells of control. Conditions: route oral. In a few lines:
as §3

The test system of assay [40] is Rattus norvegicus. Briefly: Antiinflammatory activity on Carrageenan rat's paw edema(CPE) after peroral administration of 100 mg/kg dose with control swelling of 81.0%. Conditions: route oral.

Molecules are shown by their SMILES.

We go through four compounds from ChEMBL document CHEMBL1126267, “A novel synthesis and potent antiinflammatory activity of 4-hydroxy-2(1H)-oxo-1-phenyl-1,8-naphthyridine-3-carboxamides” (1992).

With `COc1cccc(NC(=O)c2c(O)c3cccnc3n(-c3ccccc3)c2=O)c1`, the inhibition in vivo at 100 mg/kg came to 20.7% in [1], 5.7% in assay [3], 26.9% in [5] and 22.1% in assay [6]. The Swelling was 54% in assay [2] and 59.2% in assay [4].
As for `Nc1ccc(NC(=O)c2c(O)c3cccnc3n(-c3ccccc3)c2=O)cc1`, the figures for the inhibition in vivo at 100 mg/kg in assay [1] and in assay [3] were 0% and -5.5%, respectively. For the same compound, the Swelling in assay [7] is on record as 76.9%; in assay [8], 79%.
On to `O=C(Nc1ccncc1)c1c(O)c2cccnc2n(-c2ccccc2)c1=O`, for which the inhibition in vivo at 10 mg/kg in assay [9] was 32.9%; in [14], 50.6%; in [27] it was 35.8%; in assay [34] it was 20.3%. Moreover, the Swelling stood at 29.1% in assay [10]; 60.6% in assay [11]; 25.5% in [13]; 33% in assay [15]; 58.8% in assay [17]; 72.1% in assay [18]. In addition, the Swelling turned out to be 48.6% in assay [20]; 46.7% in [23]; 48.5% in assay [26]; 71.3% in [31]; 54.3% in assay [35]. Moreover, the inhibition in vivo at 25 mg/kg in assay [12] came to 51.4%; in [25], 33.3%. Also, the inhibition in vivo at 100 mg/kg was 24.3% in assay [1]; 34.9% in assay [3]; 100% in assay [16]; 100% in [19]; 58.6% in assay [33]; 58.6% in assay [36]. Further, the values for the inhibition in vivo at 30 mg/kg in [21] and in [30] were 28.8% and 43.6%, respectively. Besides, the results for the inhibition in vivo at 3 mg/kg in assay [22], in [28] and in [29] were 4.9%, 36% and 11.9%, respectively. Besides, the inhibition in vivo at 5 mg/kg in assay [24] was 26%; in assay [32], -3.2%.
Regarding `O=C(NC1CCN(Cc2ccccc2)CC1)c1c(O)c2cccnc2n(-c2ccccc2)c1=O`, the inhibition in vivo at 100 mg/kg in [37] was found to be 32.4%; in assay [1] it was 1.2%; in assay [3], 1.7%; in assay [39] it was 22.1%. The Swelling is listed as 51.3% in [38] and 80.8% in assay [40].

In general, inhibition in vivo refers to the drop in the measured response relative to a control, in per cent.
